# Experimental data gathered from unrelated publications.
# Lines come from different studies, so protocols differ.
# ABL1 Y253F phosphorylated: Tyrosine-protein kinase ABL1, phosphorylated (ABL1, Homo sapiens, UniProt P00519, Y253F)
# ABL1 T315I phosphorylated: Tyrosine-protein kinase ABL1, phosphorylated (ABL1, Homo sapiens, UniProt P00519, T315I)
# ABL1 phosphorylated: Tyrosine-protein kinase ABL1, phosphorylated (ABL1, Homo sapiens, UniProt P00519)
# ABL1 E255K phosphorylated: Tyrosine-protein kinase ABL1, phosphorylated (ABL1, Homo sapiens, UniProt P00519, E255K)
# ABL1 F317I non-phosphorylated: Tyrosine-protein kinase ABL1, non-phosphorylated (ABL1, Homo sapiens, UniProt P00519, F317I)
# ABL1 F317L: Tyrosine-protein kinase ABL1 (ABL1, Homo sapiens, UniProt P00519, F317L)
# ABL1 non-phosphorylated: Tyrosine-protein kinase ABL1, non-phosphorylated (ABL1, Homo sapiens, UniProt P00519)
# ABL1 H396P non-phosphorylated: Tyrosine-protein kinase ABL1, non-phosphorylated (ABL1, Homo sapiens, UniProt P00519, H396P)
# ABL1 T315I non-phosphorylated: Tyrosine-protein kinase ABL1, non-phosphorylated (ABL1, Homo sapiens, UniProt P00519, T315I)
SMILES,target,read-out,method,tested at,remaining binding
Cc1cnc(Nc2ccc(C(=O)N3CCC(N4CCCC4)CC3)cc2)nc1-c1cc2ccccc2s1,ABL1 Y253F phosphorylated,binding,competition with immobilised ligand,1 µM,0.6%
COc1cnc(Nc2cccc(S(N)(=O)=O)c2)nc1N1CCN(c2ccccc2)CC1,"Tyrosine-protein kinase ABL1, phosphorylated (ABL1, Homo sapiens, UniProt P00519, M351T)",binding,competition with immobilised ligand,1 µM,98%
C[C@H](c1ccc(F)cc1)N(Cc1cccc(C(=O)O)c1)C(=O)c1cnc2ccccc2c1,ABL1 T315I phosphorylated,cell-free assay,competition with immobilised ligand,1 µM,75%
N[C@H]1CCN(c2nccc(-c3cnn4ncccc34)n2)C1,ABL1 phosphorylated,binding,,1 µM,88%
CNC(=O)[C@@H]1CC[C@@H](n2c(-c3ccc4cnccc4c3)nc3ccc(C(=O)NCc4cccc(C(N)=O)c4)cc32)C1,ABL1 phosphorylated,binding,competition with immobilised ligand,1 µM,90%
CN1CCN(c2ccc(Nc3nccc(-c4cccc([N+](=O)[O-])c4)n3)cc2C(F)(F)F)CC1,"Tyrosine-protein kinase ABL1 (ABL1, Homo sapiens, UniProt P00519, Y253F)",binding,,10 µM,4%
O=C(NCc1ncc(C(F)(F)F)cc1Cl)c1ccc2c(c1)C1(CCS(=O)(=O)CC1)[C@H](C1CC1)N2S(=O)(=O)c1ccc(F)cc1,ABL1 phosphorylated,cell-free assay,competition with immobilised ligand,1 µM,71%
N#Cc1ccccc1CSc1nnc2c(n1)[nH]c1ccccc12,ABL1 E255K phosphorylated,binding,competition with immobilised ligand,10 µM,85%
Cn1cc(Cl)c2c(Oc3c(F)cc(Nc4cc(Cl)nc(N)n4)cc3F)ccnc21,ABL1 F317I non-phosphorylated,binding,competition with immobilised ligand,0.1 µM,93%
COc1ccnn2ncc(-c3ccnc(N(C)C)n3)c12,ABL1 F317L,binding,,1 µM,85%
C[C@@H]1CN(c2cc(-c3n[nH]c4ccc(OC5(C)CC5)cc34)ncn2)C[C@H](C)O1,ABL1 phosphorylated,cell-free assay,competition with immobilised ligand,0.1 µM,67%
Nc1ncc2c(n1)-c1c([nH]c3ccc(C#CC4CC4)cc13)CCCC2,ABL1 non-phosphorylated,binding,competition with immobilised ligand,1 µM,95%
O=C(c1ccc(Nc2ncc(Cl)c(-c3cc4ccccc4s3)n2)cc1)N1CCC(N2CCCC2)CC1,ABL1 H396P non-phosphorylated,binding,competition with immobilised ligand,1 µM,1.8%
C=CC(=O)N1CCC(C(=O)NCC(=O)N2CCN(c3nc(-c4cnc(N)nc4C(F)F)nc(N4CCOCC4)n3)CC2)CC1,ABL1 phosphorylated,binding,competition with immobilised ligand,1 µM,93%
c1cncc(-c2cccc(Nc3nccc(NC4CCCCC4)n3)c2)c1,"Tyrosine-protein kinase ABL1, phosphorylated (ABL1, Homo sapiens, UniProt P00519, Q252H)",binding,competition with immobilised ligand,10 µM,24%
C[C@@H](c1ccc(-n2cnc3c(N)ncnc32)cc1)N1CCc2nn(C)c(Cc3ccccc3)c2C1=O,"Tyrosine-protein kinase ABL1, non-phosphorylated (ABL1, Homo sapiens, UniProt P00519, Q252H)",binding,competition with immobilised ligand,0.1 µM,26%
CCOC(=O)c1cc2cc(-c3cc(C(=O)NCc4ccc(C(=O)O)cc4)nn3C)ccc2[nH]1,"Tyrosine-protein kinase ABL1, phosphorylated (ABL1, Homo sapiens, UniProt P00519, H396P)",cell-free assay,competition with immobilised ligand,0.1 µM,85%
O=C(NCCCN1CCOCC1)c1ccc(Nc2nccc(-c3cc4ccccc4s3)n2)cc1,ABL1 E255K phosphorylated,binding,competition with immobilised ligand,1 µM,45%
COc1cnc(Nc2cccc(S(N)(=O)=O)c2)nc1N1CCN(c2ccccc2)C(=O)C1,ABL1 non-phosphorylated,binding,competition with immobilised ligand,1 µM,77%
C[C@H]1CCN(c2nccc(-c3cnn4ncccc34)n2)C1,"Tyrosine-protein kinase ABL1 (ABL1, Homo sapiens, UniProt P00519, Q252H)",binding,,1 µM,84%
COc1ncc2cc3ccccc3nc2c1C#N,ABL1 phosphorylated,cell-free assay,competition with immobilised ligand,5 µM,93%
c1cnn2ncc(-c3ccnc(N4CCC45COC5)n3)c2c1,"Tyrosine-protein kinase ABL1 (ABL1, Homo sapiens, UniProt P00519, E255K)",binding,,1 µM,63%
CC(C)(C)c1ccc(-c2nc(CBr)nn2-c2cccc(O)c2)cc1,ABL1 phosphorylated,cell-free assay,competition with immobilised ligand,10 µM,85%
COCCOc1nc(-c2ccc(Cl)nc2)nc2c1CN(C(=O)c1ncn3ccccc13)CC2,ABL1 E255K phosphorylated,binding,competition with immobilised ligand,0.1 µM,100%
CN(C)c1nccc(-c2cnn3ncccc23)n1,"Tyrosine-protein kinase ABL1 (ABL1, Homo sapiens, UniProt P00519, M351T)",binding,,1 µM,100%
Cc1cc(NC(=O)c2cccc(S(F)(F)(F)(F)F)c2)cc(-n2ccn3nc(-c4cccnc4)cc23)c1,ABL1 F317I non-phosphorylated,binding,competition with immobilised ligand,1 µM,100%
O=C(c1ccc(Nc2ncc(Cl)c(-c3ccc(Cl)s3)n2)cc1)N1CCC(N2CCCC2)CC1,ABL1 T315I non-phosphorylated,binding,competition with immobilised ligand,1 µM,0%
CSc1cccnc1N1CCN(Cc2nc3ccccc3[nH]2)CC1,ABL1 Y253F phosphorylated,cell-free assay,competition with immobilised ligand,1 µM,76%
O=C(NCC1CCOCC1)c1n[nH]cc1NC(=O)c1c(F)cccc1F,ABL1 H396P non-phosphorylated,binding,competition with immobilised ligand,1 µM,76%
Cc1cnn2ncc(-c3ccnc(N(C)C)n3)c2c1,ABL1 phosphorylated,binding,,1 µM,81%
O=C(NCCCN1CCOCC1)c1ccc(Nc2ncc(Cl)c(-c3ccc(Cl)s3)n2)cc1,ABL1 H396P non-phosphorylated,binding,competition with immobilised ligand,1 µM,4.2%
F[C@@H]1CCN(c2nccc(-c3cnn4ncccc34)n2)C1,ABL1 phosphorylated,binding,,1 µM,79%
CCN1CCN(Cc2ccc(C(=O)Nc3ccc(C)c(Oc4ccc5c(c4)CC(=O)N5)c3)cc2C(F)(F)F)CC1,ABL1 T315I non-phosphorylated,binding,competition with immobilised ligand,1 µM,16%
CN1CCN(c2ccc(Nc3nccc(-c4ccccc4)n3)cc2C(F)(F)F)CC1,ABL1 F317L,binding,,10 µM,66%
O=C(c1ccc(Nc2nccc(-c3cc4ccccc4s3)n2)cc1)N1CCC(N2CCCC2)CC1,"Tyrosine-protein kinase ABL1, non-phosphorylated (ABL1, Homo sapiens, UniProt P00519, F317L)",binding,competition with immobilised ligand,1 µM,78%
O=C(Nc1c[nH]nc1C(=O)NC1CCNCC1)c1cc(F)cc(F)c1,ABL1 T315I phosphorylated,binding,competition with immobilised ligand,1 µM,98%
